Pf Dd2 inh – P. falciparum Dd2 growth inhibition; SYBR Green, 72 h; active compounds read low; activity change, % at 10 µM; 2.3% of 94,000 active; in the data active = activity change below about -80%; inconclusive = no clear call, values can overlap the other calls
GASC1 inh – blocks human GASC-1 (KDM4C) demethylase activity | Q9H3R0 | GST-KDM4C 2-372, H3K9me3 peptide, LANCE TR-FRET | inhibition, % at 12.5 µM | 0.15% of 96,000 active | AID 720574;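 active = mean replicate inhibition above about 25%, with at least 55% of replicates also reaching it, limit read from the data, passing the limit was not always enough; inconclusive = only one of those two conditions met; inactive = neither condition met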
Target sequence (Q9H3R0 2-372 limits assumed): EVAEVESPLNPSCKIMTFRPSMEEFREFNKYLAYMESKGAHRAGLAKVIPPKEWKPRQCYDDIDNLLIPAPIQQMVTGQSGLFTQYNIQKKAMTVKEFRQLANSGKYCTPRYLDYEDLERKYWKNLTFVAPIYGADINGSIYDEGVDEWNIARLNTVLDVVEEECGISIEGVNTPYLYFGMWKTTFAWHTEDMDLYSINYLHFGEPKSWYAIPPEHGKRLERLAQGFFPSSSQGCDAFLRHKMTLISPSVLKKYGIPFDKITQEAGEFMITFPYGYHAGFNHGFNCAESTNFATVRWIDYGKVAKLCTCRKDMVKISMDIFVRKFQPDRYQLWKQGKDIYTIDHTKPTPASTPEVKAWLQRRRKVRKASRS
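Material: GST-tagged GASC-1 (JMJD2C) catalytic fragment, aa 2-372 / Quantity: enzyme final amount 10 nM / Medium: HEPES buffer, pH 7.5, plus ascorbate / Doses: one test concentration per compound / Incubation: 30 min reaction, 60 min detection, RT / Measured by: LANCE TR-FRET / Read-out: inhibition from TR-FRET ratio decrease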
T cruzi growth-1 – T. cruzi proliferation inhibition; T. cruzi beta-gal in NIH3T3, GalScreen luminescence, 90 h; inhibition, % at 8.34 µM; 5.9% of 77,000 active; AID 624255;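 active = mean inhibition above about 93%, with at least 55% of replicates each passing it, limit read from the data, passing the limit was not always enough; inconclusive = only one of those two conditions holds; inactive = neither condition holds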
IDH1 mut inh – inhibitors of human IDH1 R132H; inhibition, % at 10 µM; AID 624101; O75874; IDH1 R132H reductase, diaphorase/resazurin fluorescence, 60 min; 0.18% of 70,000 active; in the data active = inhibition above about 34%; inconclusive = no clear call, values can overlap the other calls; inactive = below about 11%;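 note: 0% = DMSO and 100% = no enzyme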
T cruzi growth-2 – inhibitors of T. cruzi proliferation. shares compounds with T cruzi growth-1. T. cruzi beta-gal in NIH3T3, GalScreen luminescence, 90 h. inhibition, % at 8.35 µM. 72% of 5,600 active;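 active = mean replicate inhibition above about 95% and at least 55% of replicates individually reaching it, limit read from the data; inconclusive = only one of the two criteria is met; inactive = neither criterion is met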
T cruzi growth-3 – blocks T. cruzi growth in NIH3T3 host cells | shares compounds with T cruzi growth-1 | T. cruzi beta-gal in NIH3T3, GalScreen luminescence, 90 h | inhibition, % at 2.09 µM | 21% of 5,600 active | AID 651740;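 active = mean inhibition above about 95%, with at least 55% of replicates also reaching it, limit read from the data; inconclusive = meets just one of the two conditions; inactive = meets neither condition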;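 note: plate controls were neutral control median for no effect and positive control median for full effect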
NIH3T3 tox – cytotoxicity in mouse NIH/3T3 fibroblasts | cytotoxicity (signal decrease), % at 8.35 µM | NIH/3T3 viability, CellTiter-Glo ATP luminescence, 90 h | shares compounds with T cruzi growth-1 | 14% of 5,600 active;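 active = mean signal decrease across replicates above about 35% based on untreated-well scatter, with enough replicates individually passing, limit read from the data; inconclusive = no rule stated though some were filed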;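 note: 0% = median of neutral control wells and 100% = median of positive control wells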
3T3 cytotox 2 – NIH/3T3 (mouse) viability loss. shares compounds with T cruzi growth-1. NIH/3T3 viability, CellTiter-Glo ATP luminescence, 90 h. inhibition, % at 24.9 µM. 56% of 5,600 active;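 active = mean loss of cell viability signal at or above a set limit, and enough replicates individually reaching it; inconclusive = meets only the mean limit or only the replicate share; inactive = meets neither condition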;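 note: 0% = median of neutral control wells and 100% = median of positive control wells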
An asterisk follows results filed as active. An excerpt weighted towards active compounds, which were near 5.9% of everything screened.

Screening C[C@@H]1CCCCO[C@@H](CN(C)S(=O)(=O)c2ccc(Cl)cc2)[C@H](C)CN([C@@H](C)CO)C(=O)c2cc(NS(=O)(=O)c3ccc(Cl)cc3)ccc2O1 returned Pf Dd2 inh 1.4, GASC1 inh -0.8 and T cruzi growth-1 61.3.
Screening Cc1ccc(S(=O)(=O)N(C)CC(=O)Nc2cc(Cl)ccc2Oc2ccccc2)cc1 returned IDH1 mut inh 0.7.
Screening C[C@@H]1CCCCO[C@@H](CN(C)Cc2ccncc2)[C@H](C)CN([C@H](C)CO)C(=O)c2cc(NC(=O)Nc3cccc4ccccc34)ccc2O1 returned Pf Dd2 inh -47.6, GASC1 inh -0.3, T cruzi growth-1 98.0*, IDH1 mut inh -2.5, T cruzi growth-2 107.7*, T cruzi growth-3 83.0, NIH3T3 tox -14.1 and 3T3 cytotox 2 21.8.
Screening CS(=O)(=O)Nc1ccc2c(c1)[C@H]1C[C@@H](CC(=O)NCc3ccncc3)O[C@@H](CO)[C@H]1O2 returned Pf Dd2 inh 18.9, GASC1 inh 1.5, T cruzi growth-1 107.5*, IDH1 mut inh -0.3, T cruzi growth-2 -1.8, T cruzi growth-3 -12.3, NIH3T3 tox -2.6 and 3T3 cytotox 2 -3.7.
For COC1=CC(C)c2c(c(OC)c3occ(C)c3c2C)C1=O (stereo unspecified) the results were IDH1 mut inh -0.2.
For CCOc1cccc(/C=N/NC(=O)c2ccc(C(=O)NO)cc2)c1OCC the results were IDH1 mut inh 0.1.
`Cc1c(Cl)cccc1NC(=O)CSc1nnc(-c2ccc([N+](=O)[O-])cc2)n1C` gave IDH1 mut inh -0.2.
`C/C=C/c1ccc2c(c1)O[C@@H](CN(C)Cc1ccc(F)cc1)[C@@H](C)CN([C@@H](C)CO)S2(=O)=O` gave Pf Dd2 inh -43.5, GASC1 inh 0.1, T cruzi growth-1 90.6 and IDH1 mut inh -1.6.
For O=C(NO)c1cccc(C(=O)N/N=C/c2cccc(B(O)O)c2)c1 the results were IDH1 mut inh 0.2.
For C[C@@H]1CN([C@@H](C)CO)S(=O)(=O)c2ccc(/C=C/c3ccccc3)cc2O[C@@H]1CN(C)C the results were Pf Dd2 inh -35.4, GASC1 inh -1.2, T cruzi growth-1 35.9 and IDH1 mut inh 0.0.
For C[C@H](CO)N1C[C@H](C)[C@H](CN(C)C(=O)C2CCCCC2)Oc2ncc(/C=C/c3ccccc3)cc2C1=O the results were Pf Dd2 inh inconclusive, GASC1 inh 0.2, T cruzi growth-1 85.0 and IDH1 mut inh -0.5.
CC1=CCC(C(=O)O)C(C(=O)Nc2ccccc2NC(=O)c2ccc(C(F)(F)F)cc2)C1 (stereo unspecified) was read as IDH1 mut inh -0.1.
Screening C[C@@H]1CCCCO[C@@H](CN(C)CC2CCCCC2)[C@H](C)CN([C@@H](C)CO)C(=O)c2cc(NC(=O)NC3CCCCC3)ccc2O1 returned Pf Dd2 inh -56.0, GASC1 inh -1.8, T cruzi growth-1 98.8*, IDH1 mut inh 2.9, T cruzi growth-2 109.1*, T cruzi growth-3 73.0, NIH3T3 tox -5.3 and 3T3 cytotox 2 105.6*.
C[C@@H]1CCCCO[C@@H](CN(C)C(=O)CCC(F)(F)F)[C@H](C)CN([C@@H](C)CO)C(=O)c2cc(N(C)C)ccc2O1 was read as Pf Dd2 inh -3.2, GASC1 inh 5.7, T cruzi growth-1 inconclusive, IDH1 mut inh -4.2, T cruzi growth-2 49.6, T cruzi growth-3 64.4, NIH3T3 tox -28.6 and 3T3 cytotox 2 -18.4.
O=S(=O)(Cc1ccccc1)N1CCCCN2[C@H](C1)[C@@H](c1ccc(C#Cc3ccccc3)cc1)[C@@H]2CO was read as Pf Dd2 inh -42.4, GASC1 inh -0.6, T cruzi growth-1 100.5*, T cruzi growth-2 104.9*, T cruzi growth-3 112.1*, NIH3T3 tox 27.4 and 3T3 cytotox 2 68.3*.
`C[C@H](CO)N1C[C@H](C)[C@H](CN(C)S(=O)(=O)c2ccccc2)OCCCC[C@H](C)Oc2ccc(NS(=O)(=O)c3ccc(Cl)cc3)cc2C1=O` gave Pf Dd2 inh -32.7, GASC1 inh -3.0, T cruzi growth-1 117.7*, T cruzi growth-2 103.9*, T cruzi growth-3 88.2, NIH3T3 tox -18.3 and 3T3 cytotox 2 -4.7.
Screening C[C@@H]1CCCCO[C@H](CN(C)C(=O)Nc2ccccc2)[C@@H](C)CN([C@H](C)CO)C(=O)c2cc(NS(=O)(=O)c3ccc(Cl)cc3)ccc2O1 returned Pf Dd2 inh -51.6, GASC1 inh -0.5, T cruzi growth-1 63.4 and IDH1 mut inh 0.0.
C[C@H](C(=O)N(C)C[C@@H]1OCc2ccccc2-c2c(n(C)c3ccccc23)C(=O)N([C@@H](C)CO)C[C@H]1C)c1ccccc1 was read as Pf Dd2 inh -67.1 and GASC1 inh -0.8.
`Cc1ccc(S(=O)(=O)Nc2ccc3c(c2)C(=O)N([C@@H](C)CO)C[C@H](C)[C@H](CN(C)S(=O)(=O)c2ccc(F)cc2)OCCCC[C@@H](C)O3)cc1` gave Pf Dd2 inh -67.0, GASC1 inh 0.5, T cruzi growth-1 inconclusive, IDH1 mut inh -10.3, T cruzi growth-2 104.7*, T cruzi growth-3 76.7, NIH3T3 tox 20.1 and 3T3 cytotox 2 31.6*.
Cc1[nH]c2ccccc2c1C(=O)CSc1ncnc2sc(C)c(C)c12 was read as IDH1 mut inh -0.1.
Screening O=C(c1ccncc1)N1CCCCN2[C@H](C1)[C@@H](c1ccc(-c3ccccc3)cc1)[C@@H]2CO returned Pf Dd2 inh 36.2, GASC1 inh -0.8 and T cruzi growth-1 9.5.
For Cc1c(NC(=O)COc2ccc(Br)cc2)cccc1-c1nc2cc(Cl)ccc2o1 the results were IDH1 mut inh 0.2.
COc1ccc(S(=O)(=O)N(C)C[C@H]2OCCCC[C@H](C)Oc3ccc(N(C)C)cc3C(=O)N([C@H](C)CO)C[C@H]2C)cc1 was read as Pf Dd2 inh 9.5, GASC1 inh -0.5 and T cruzi growth-1 12.4.
`COc1ccc(NC(=O)Nc2ccc3c(c2)C(=O)N([C@H](C)CO)C[C@H](C)[C@H](CN(C)S(=O)(=O)c2ccc(OC)cc2)OCCCC[C@H](C)O3)cc1` gave Pf Dd2 inh -44.7, GASC1 inh 1.1, T cruzi growth-1 inconclusive, T cruzi growth-2 104.0*, T cruzi growth-3 50.5, NIH3T3 tox 3.1 and 3T3 cytotox 2 13.8.
`O=C(C[C@H]1C[C@@H]2c3cc(NC(=O)c4ccc5c(c4)OCO5)ccc3O[C@@H]2[C@@H](CO)O1)NCc1ccc(Cl)cc1` gave Pf Dd2 inh -41.4, GASC1 inh 1.1, T cruzi growth-1 100.7*, IDH1 mut inh -0.4, T cruzi growth-2 100.8*, T cruzi growth-3 56.1, NIH3T3 tox 20.7 and 3T3 cytotox 2 25.0.
For CCCNC(=O)N1[C@H](C#N)[C@H](c2ccc(C#Cc3ccc(F)cc3)cc2)[C@@H]1CO the results were Pf Dd2 inh -86.6*, GASC1 inh -0.9, T cruzi growth-1 inconclusive, T cruzi growth-2 101.3*, T cruzi growth-3 112.5*, NIH3T3 tox -23.6 and 3T3 cytotox 2 -1.3.
